Results reported in ChEMBL document CHEMBL1138526, “Design, synthesis, and biological activity of boronic acid-based histone deacetylase inhibitors” (J Med Chem, 2009).

Experiments:
[1] = molecular target: Histone deacetylase; experiment: Inhibition of HDAC in human HeLa cell nuclear extracts by fluorimetry; assay type: cell-based
[2] = molecular target: T1, Histone deacetylase (Homo sapiens) (UniProt Q13547+O15379+Q9UBN7+Q92769+Q9UQL6+Q8WUI4+Q9BY41+Q96DB2+P56524+Q9UKV0+Q969S8); experiment: Inhibition of HDAC in human HeLa cell nuclear extracts at 100 uM by fluorimetry; assay type: cell-free
[3] = molecular target: T2, Histone deacetylase 1 (Homo sapiens, UniProt Q13547); experiment: Inhibition of human recombinant HDAC1 by fluorimetry
[4] = molecular target: Histone deacetylase 2 (Homo sapiens, UniProt Q92769); experiment: Inhibition of human recombinant HDAC2 by fluorimetry
[5] = molecular target: T3, Histone deacetylase 8 (Homo sapiens, UniProt Q9BY41); experiment: Inhibition of human recombinant HDAC8 by fluorimetry
T3 sequence (Q9BY41 whole entry): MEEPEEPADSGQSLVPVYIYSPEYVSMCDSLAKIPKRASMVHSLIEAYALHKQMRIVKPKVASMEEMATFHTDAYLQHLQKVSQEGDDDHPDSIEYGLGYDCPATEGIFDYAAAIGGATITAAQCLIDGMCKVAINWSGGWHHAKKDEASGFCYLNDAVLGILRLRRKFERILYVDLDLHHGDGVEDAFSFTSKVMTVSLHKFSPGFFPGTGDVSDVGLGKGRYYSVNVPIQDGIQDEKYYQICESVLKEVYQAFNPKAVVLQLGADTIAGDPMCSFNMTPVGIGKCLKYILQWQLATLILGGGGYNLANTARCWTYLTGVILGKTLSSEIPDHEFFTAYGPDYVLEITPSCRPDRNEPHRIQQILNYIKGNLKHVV

[6] = molecular target: T4, Protein deacetylase HDAC6 (Homo sapiens, UniProt Q9UBN7); experiment: Inhibition of human recombinant HDAC6 by fluorimetry
T4 sequence (Q9UBN7 whole entry): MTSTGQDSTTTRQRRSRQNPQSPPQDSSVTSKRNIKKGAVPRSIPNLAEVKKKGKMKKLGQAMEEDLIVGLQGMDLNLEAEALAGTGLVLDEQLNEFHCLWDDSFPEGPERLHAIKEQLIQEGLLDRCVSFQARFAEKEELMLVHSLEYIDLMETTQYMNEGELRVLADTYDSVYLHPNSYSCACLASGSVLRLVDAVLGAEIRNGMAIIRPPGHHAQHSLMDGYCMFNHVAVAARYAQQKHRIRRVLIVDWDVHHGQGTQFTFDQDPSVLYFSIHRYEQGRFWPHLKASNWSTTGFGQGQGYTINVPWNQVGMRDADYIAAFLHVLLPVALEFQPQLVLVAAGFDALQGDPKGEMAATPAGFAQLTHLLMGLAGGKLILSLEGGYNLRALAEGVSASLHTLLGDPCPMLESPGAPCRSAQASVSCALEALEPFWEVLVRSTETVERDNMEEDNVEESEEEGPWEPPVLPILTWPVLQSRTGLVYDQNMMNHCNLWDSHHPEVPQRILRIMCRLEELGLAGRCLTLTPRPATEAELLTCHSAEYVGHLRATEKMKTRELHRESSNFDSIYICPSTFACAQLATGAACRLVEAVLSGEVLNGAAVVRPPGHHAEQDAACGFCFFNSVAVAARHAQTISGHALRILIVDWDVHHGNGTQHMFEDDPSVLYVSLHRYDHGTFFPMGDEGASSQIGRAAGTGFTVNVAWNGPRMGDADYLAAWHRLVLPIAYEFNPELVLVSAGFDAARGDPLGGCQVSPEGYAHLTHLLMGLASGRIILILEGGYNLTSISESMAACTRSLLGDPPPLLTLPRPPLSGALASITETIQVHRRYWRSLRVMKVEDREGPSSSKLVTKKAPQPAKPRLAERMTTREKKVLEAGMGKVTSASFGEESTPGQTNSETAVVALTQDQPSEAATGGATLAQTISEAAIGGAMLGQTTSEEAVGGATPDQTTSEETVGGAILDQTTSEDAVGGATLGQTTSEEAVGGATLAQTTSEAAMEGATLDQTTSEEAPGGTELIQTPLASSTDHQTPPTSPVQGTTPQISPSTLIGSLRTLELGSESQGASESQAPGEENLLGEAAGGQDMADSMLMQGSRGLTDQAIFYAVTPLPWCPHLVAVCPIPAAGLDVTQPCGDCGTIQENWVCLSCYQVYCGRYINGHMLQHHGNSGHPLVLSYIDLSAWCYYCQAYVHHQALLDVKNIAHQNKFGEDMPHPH

[7] = molecular target: T2, Histone deacetylase 1; experiment: Inhibition of human recombinant HDAC1 at 10 uM by fluorimetry
[8] = tested on: MKN-45; experiment: cells; assay type: functional; conditions: Homo sapiens, MKN-45, 48 h
[9] = Ratio of GI50 for human MKN45 cells to IC50 for HDAC in human HeLa cells
[10] = Ratio of GI50 for human MKN45 cells to IC50 for human recombinant HDAC1; set-up: species or system MKN-45
[11] = Ratio of GI50 for human MKN45 cells to IC50 for human recombinant HDAC2; set-up: species or system MKN-45
[12] = molecular target: T1, Histone deacetylase (Homo sapiens); experiment: Inhibition of HDAC in human HCT116 cells assessed as induction of histone H4 acetylation after 8 hrs by Western blot analysis; assay type: cell-based; conditions: HCT-116
[13] = molecular target: T5, Protein deacetylase HDAC6 (Homo sapiens) (UniProt Q9UBN7); experiment: Inhibition of HDAC6 in human HCT116 cells assessed as induction of alpha tubulin acetylation after 8 hrs by Western blot analysis; assay type: cell-based; conditions: HCT-116
T5 sequence (whole entry): T4 sequence (Q9UBN7 whole entry)

[14] = tested on: DMS-114; experiment: Growth inhibition of human DMS114 cells after 48 hrs by sulforhodamine B assay; assay type: functional
Method in brief: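 GI50 read from growth inhibition of DMS114 lung cancer cells, one line in a nine-line human cancer panel; each value is the mean of two separate experiments.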

[15] = cells; assay type: functional; conditions: Homo sapiens, HBC5, 48 h
[16] = tested on: SNB-78; experiment: cells; assay type: functional; conditions: Homo sapiens, SNB-78, 48 h
[17] = tested on: HCT-116; experiment: cells; assay type: functional; conditions: Homo sapiens, HCT-116, 48 h
[18] = tested on: LOX IMVI; experiment: cells; assay type: functional; conditions: Homo sapiens, 48 h
[19] = tested on: SK-OV-3; experiment: cells; assay type: functional; conditions: Homo sapiens, SK-OV-3, 48 h
[20] = cells; assay type: functional; conditions: Homo sapiens, RXF 631, 48 h
[21] = tested on: PC-3; experiment: cells; assay type: functional; conditions: Homo sapiens, PC-3, 48 h

Histone deacetylase 2, sequence (Q92769 whole entry): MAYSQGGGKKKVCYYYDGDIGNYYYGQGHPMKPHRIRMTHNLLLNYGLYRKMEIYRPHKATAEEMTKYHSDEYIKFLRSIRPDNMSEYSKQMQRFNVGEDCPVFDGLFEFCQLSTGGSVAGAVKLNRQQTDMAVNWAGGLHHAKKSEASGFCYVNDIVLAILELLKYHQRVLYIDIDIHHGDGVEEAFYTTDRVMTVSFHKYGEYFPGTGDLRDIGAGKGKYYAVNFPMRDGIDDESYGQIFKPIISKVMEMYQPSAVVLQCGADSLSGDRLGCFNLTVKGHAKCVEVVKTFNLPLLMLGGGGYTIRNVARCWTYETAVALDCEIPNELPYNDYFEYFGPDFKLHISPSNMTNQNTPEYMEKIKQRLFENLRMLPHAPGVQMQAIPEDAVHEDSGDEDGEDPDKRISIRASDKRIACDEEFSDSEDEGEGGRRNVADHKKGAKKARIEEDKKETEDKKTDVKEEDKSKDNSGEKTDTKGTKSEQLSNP
T2 sequence (Q13547 whole entry): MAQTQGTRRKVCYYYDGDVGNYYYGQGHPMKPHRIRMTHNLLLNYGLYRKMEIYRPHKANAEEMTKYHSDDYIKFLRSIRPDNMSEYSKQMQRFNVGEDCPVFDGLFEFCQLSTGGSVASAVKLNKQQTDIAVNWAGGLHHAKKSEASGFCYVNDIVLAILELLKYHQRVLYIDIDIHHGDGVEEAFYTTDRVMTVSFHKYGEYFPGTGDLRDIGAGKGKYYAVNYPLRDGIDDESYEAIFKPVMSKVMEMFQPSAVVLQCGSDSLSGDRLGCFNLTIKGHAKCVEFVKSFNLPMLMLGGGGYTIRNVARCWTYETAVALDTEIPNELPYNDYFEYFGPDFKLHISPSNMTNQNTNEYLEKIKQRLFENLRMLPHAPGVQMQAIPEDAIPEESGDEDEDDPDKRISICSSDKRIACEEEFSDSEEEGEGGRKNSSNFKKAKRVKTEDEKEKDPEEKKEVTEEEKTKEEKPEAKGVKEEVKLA

## O=C(NC(CCCCCB(O)O)C(=O)Nc1cccc(-c2ccccc2)c1)c1cscn1 (stereo unspecified)
[1]
  IC50: 4.7 µM

## O=C(CCCCCCB(O)O)Nc1ccc(Oc2ccccc2)cc1
[2]
  inhibition: 2.2%
[1]
  IC50: > 100 µM

## O=C(CCCCCCB(O)O)Nc1nc2ccccc2s1
[2]
  inhibition: 5.1%
[1]
  IC50: > 100 µM

## O=C(NC(CCCCCB(O)O)C(=O)Nc1cccc(-c2ccccc2)c1)c1ccc2ccccc2n1 (stereo unspecified)
[1]
  IC50: > 100 µM

## O=C(Nc1ccccc1)C(CCCCCB(O)O)C(=O)Nc1cccc(-c2ccccc2)c1 (stereo unspecified)
[1]
  IC50: 30 µM

## CC(C)(C)OC(=O)NC(CCCCCB(O)O)C(=O)Nc1cccc(Oc2ccccc2)c1 (stereo unspecified)
[2]
  inhibition: 38%
[1]
  IC50: > 100 µM

## O=C(NC(CCCCCB(O)O)C(=O)Nc1cccc(-c2ccccc2)c1)c1cc2ccccc2[nH]1 (stereo unspecified)
[1]
  IC50: 11 µM

## O=C(N[C@@H](CCCCCB(O)O)C(=O)Nc1cccc(-c2ccccc2)c1)c1ccccc1
[1]
  IC50: 1.6 µM
[3]
  IC50: > 10 µM
[4]
  IC50: 3.6 µM
[5]
  IC50: > 100 µM
[6]
  IC50: 1.1 µM
[7]
  inhibition: 38%
[8]
  GI50: 9.3 µM
[9]
  Ratio: 5.8
[10]
  Ratio: < 0.93
[11]
  Ratio: 2.6
[12]
  Activity: Dose-dependent effect
[13]
  Activity: Dose-dependent effect

## O=C(N[C@@H](CCCCCB(O)O)C(=O)Nc1cccc(-c2ccccc2)c1)c1cccnc1
[1]
  IC50: 1.4 µM
[3]
  IC50: 2.8 µM
[4]
  IC50: 0.83 µM
[5]
  IC50: 23 µM
[6]
  IC50: 0.32 µM
[8]
  GI50: 5.5 µM
[9]
  Ratio: 3.9
[10]
  Ratio: 2
[11]
  Ratio: 6.6
[12]
  Activity: Dose-dependent effect
[13]
  Activity: Dose-dependent effect

## CC(C)(C)OC(=O)NC(CCCCCB(O)O)C(=O)Nc1nc2ccccc2s1 (stereo unspecified)
[2]
  inhibition: 78%
[1]
  IC50: 23 µM

## O=C(CCCCCCB(O)O)Nc1ccccc1
[2]
  inhibition: 37%
[1]
  IC50: > 100 µM

## O=C(NC(CCCCCB(O)O)C(=O)Nc1cccc(-c2ccccc2)c1)c1cncs1 (stereo unspecified)
[1]
  IC50: 1.4 µM

## CC(C)(C)OC(=O)NC(CCCCCB(O)O)C(=O)Nc1ccccc1 (stereo unspecified)
[2]
  inhibition: 42%
[1]
  IC50: > 100 µM

## O=C(CCCCCCB(O)O)Nc1cnc2ccccc2c1
[2]
  inhibition: 32%
[1]
  IC50: > 100 µM

## O=C(N[C@H](CCCCCB(O)O)C(=O)Nc1cccc(-c2ccccc2)c1)c1cccnc1
[1]
  IC50: 15 µM
[3]
  IC50: > 100 µM
[4]
  IC50: 99 µM
[5]
  IC50: > 100 µM
[6]
  IC50: 14 µM

## O=C(CCCCCCB(O)O)Nc1cccc(-c2ccccc2)c1
[2]
  inhibition: 40%
[1]
  IC50: > 100 µM

## O=C(CCCCCCB(O)O)Nc1cccc(Oc2ccccc2)c1
[2]
  inhibition: 1.8%
[1]
  IC50: > 100 µM

## O=C(NC(CCCCCB(O)O)C(=O)Nc1cccc(-c2ccccc2)c1)c1ccccc1 (stereo unspecified)
[1]
  IC50: 2 µM

## O=C(CCCCCCC(=O)Nc1ccccc1)NO [VORINOSTAT]
[14]
  GI50: 2.9 µM

## CC(C)(C)OC(=O)NC(CCCCCB(O)O)C(=O)Nc1cnc2ccccc2c1 (stereo unspecified)
[2]
  inhibition: 86%
[1]
  IC50: 16 µM

## CC(C)(C)OC(=O)NC(CCCCCB(O)O)C(=O)Nc1ccc(Oc2ccccc2)cc1 (stereo unspecified)
[2]
  inhibition: 15%
[1]
  IC50: > 100 µM

## O=C(N[C@H](CCCCCB(O)O)C(=O)Nc1cccc(-c2ccccc2)c1)c1cncs1
[1]
  IC50: 24 µM
[3]
  IC50: > 100 µM
[4]
  IC50: > 100 µM
[5]
  IC50: > 100 µM
[6]
  IC50: 5.6 µM
[8]
  GI50: 21 µM
[15]
  GI50: 20 µM
[16]
  GI50: 13 µM
[17]
  GI50: 16 µM
[14]; Homo sapiens, DMS-114, 48 h
  GI50: 17 µM
[18]
  GI50: 19 µM
[19]
  GI50: 19 µM
[20]
  GI50: 19 µM
[21]
  GI50: 18 µM

## O=C(NC(CCCCCB(O)O)C(=O)Nc1cccc(-c2ccccc2)c1)OCc1ccccc1 (stereo unspecified)
[1]
  IC50: 4.2 µM

## O=C(NC(CCCCCB(O)O)C(=O)Nc1cccc(-c2ccccc2)c1)c1cccnc1 (stereo unspecified)
[1]
  IC50: 2 µM

## O=C(Nc1cccnc1)C(CCCCCB(O)O)C(=O)Nc1cccc(-c2ccccc2)c1 (stereo unspecified)
[1]
  IC50: 51 µM

## CC(C)(C)OC(=O)NC(CCCCCB(O)O)C(=O)Nc1cccc(-c2ccccc2)c1 (stereo unspecified)
[2]
  inhibition: 85%
[1]
  IC50: 12 µM

## O=C(N[C@@H](CCCCCB(O)O)C(=O)Nc1cccc(-c2ccccc2)c1)c1cncs1
[1]
  IC50: 0.92 µM
[3]
  IC50: 2.2 µM
[4]
  IC50: 0.53 µM
[5]
  IC50: 6.6 µM
[6]
  IC50: 0.11 µM
[8]
  GI50: 3.5 µM
[9]
  Ratio: 3.8
[10]
  Ratio: 1.6
[11]
  Ratio: 6.6
[15]
  GI50: 6.5 µM
[16]
  GI50: 9.1 µM
[17]
  GI50: 0.73 µM
[14]; Homo sapiens, DMS-114, 48 h
  GI50: 2.4 µM
[18]
  GI50: 1.3 µM
[19]
  GI50: 2.2 µM
[20]
  GI50: 3.2 µM
[21]
  GI50: 6.7 µM
[12]
  Activity: Dose-dependent effect
[13]
  Activity: Dose-dependent effect

## O=C(N[C@H](CCCCCB(O)O)C(=O)Nc1cccc(-c2ccccc2)c1)c1ccccc1
[1]
  IC50: 17 µM
[3]
  IC50: > 100 µM
[4]
  IC50: > 100 µM
[5]
  IC50: > 100 µM
[6]
  IC50: 24 µM

## CN(C)c1ccc(C(=O)NC(CCCCCB(O)O)C(=O)Nc2cccc(-c3ccccc3)c2)cc1 (stereo unspecified)
[1]
  IC50: 13 µM
